Experimental data taken from ChEMBL document CHEMBL2046385, “Palau'amine and related oroidin alkaloids dibromophakellin and dibromophakellstatin inhibit the human 20S proteasome” (J Nat Prod, 2012).
Calls of active or inactive are those of the source. The calls are words filed in the database; no cut-off is given here. Peptide text beside a SMILES is read from it. * marks the point of attachment. Cbz = O=C(OCc1ccccc1)*

Key:
[1] = Inhibition of caspase-like of purified human 20S proteasome using Z-LLE-AMC as substrate after 30 mins by fluorescence assay
How it was run: (§1)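 Purified human 20S core at 1 nM in 50 mM Tris-HCl pH 7.5 with 0.03% SDS, 37 °C. Fluorogenic substrate was used at its Km. Released AMC was read at ex 380/em 460 nm every minute for 30 min. The maximal (linear) rate was used to derive IC50. Each value is the mean of three or more independent experiments.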

[2] = Inhibition of chymotryptic-like of purified human 20S proteasome using Suc-LLVY-AMC as substrate after 30 mins by fluorescence assay; how it was run: as §1
[3] = Inhibition of chymotryptic-like of purified human 20S immunoproteasome
[4] = Inhibition of tryptic-like of purified human 20S proteasome using Boc-LRR-AMC as substrate after 30 mins by fluorescence assay; how it was run: as §1
Homo sapiens [5] = species: Homo sapiens; assay: Reversible inhibition of chymotryptic-like of purified human 20S proteasome assessed as Suc-LLVY-AMC substrate at 1 uM measured after drug washout
How it was run: (§2)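 Washout assay. Human 20S proteasome (1 nM) was exposed to vehicle or inhibitor (1 or 10 μM), then assayed for CT-L activity with Suc-LLVY-AMC as in the main assay. The mixture was washed through a 10K centrifugal filter with 500 volumes of reaction buffer. Retentate CT-L activity was compared with the prewash activity.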

Homo sapiens [6] = species: Homo sapiens; assay: Irreversible inhibition of chymotryptic-like of purified human 20S proteasome assessed as Suc-LLVY-AMC substrate at 0.5 to 1 uM
How it was run: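 Suc-LLVY-AMC 50 μM (Km). AMC fluorescence λex 380/λem 440. Vmax taken from linear portions and plotted against [E]. An irreversible inhibitor intersects the horizontal axis rather than passing through the origin.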

HeLa [7] = assay: Inhibition of 26S proteasome-mediated IkappaBalpha proteasomal degradation in TNFalpha-stimulated human HeLa cells at 1 uM treated 30 mins before TNFalpha challenge measured after 30 mins using DAPI staining by confocal microscopy analysis; type: cell-based
How it was run: (§3)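 HeLa cells on coverslips in MEM with 10% FBS were pretreated 30 min with 1 μM compound or 0.1% DMSO vehicle, then given 20 ng/mL TNFα for 30 min or left unstimulated. Fixed in paraformaldehyde, permeabilized with Triton, blocked in BSA/Tween. Mouse anti-IκBα (L35A5) 1:250 overnight at 4 °C, then Alexa-labelled secondary; DAPI counterstain. Confocal imaging with quantified IκBα fluorescence intensity; p-value versus vehicle/TNFα.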

Homo sapiens [8] = species: Homo sapiens; assay: Irreversible inhibition of chymotryptic-like of purified human 20S proteasome assessed as Suc-LLVY-AMC substrate at 10 to 50 uM measured after drug washout
HeLa [9] = assay: Inhibition of 26S proteasome-mediated IkappaBalpha proteasomal degradation in human HeLa cells at 1 uM after 30 mins using DAPI staining by confocal microscopy analysis; type: cell-based; how it was run: as §3
Homo sapiens [10] = species: Homo sapiens; assay: Reversible inhibition of purified human 20S proteasome at pH >7.5
How it was run: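 Compound preincubated in assay buffer (50 mM Tris-HCl, 0.03% SDS) at pH 7.5 or 8.0 for varying times before enzyme addition. Residual inhibition of 1 nM purified human 20S proteasome then read by fluorogenic AMC release at 37 °C over 30 min.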

HeLa [11] = assay: Inhibition of 20S proteasome in TNFalpha-stimulated human HeLa cells assessed as accumulation of ubiquitinylated cellular proteins at 1 uM after 2 hrs using DAPI staining by fluorescence confocal microscopic analysis; type: cell-based
How it was run: (§4)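 HeLa cells grown on glass coverslips in MEM with 10% FBS and penicillin/streptomycin. Treated 2 h with 1.0 μM compound or 0.1% DMSO vehicle, TNFα 20 ng/mL stimulation for 2 h. Fixed in 4% paraformaldehyde, permeabilized with 0.5% Triton, blocked in 5% BSA/0.05% Tween-20. […] anti-ubiquitin (P4D1) 1:250 overnight at 4 °C, then Alexa546 secondary; DAPI nuclear stain. DIC and confocal imaging, with quantification of ubiquitin fluorescence intensity.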

HeLa [12] = assay: Inhibition of 20S proteasome in TNFalpha-stimulated human HeLa cells assessed as accumulation of ubiquitinylated cellular proteins at 1 uM after 2 hrs using DAPI staining by DIC image analysis; type: cell-based; how it was run: as §4
Homo sapiens [13] = species: Homo sapiens; assay: Irreversible inhibition of chymotryptic-like of purified human 20S proteasome assessed as Suc-LLVY-AMC substrate at 1 uM measured after drug washout; how it was run: as §2

SMILES: O=c1c2cc(Br)c(Br)n2cc2n1CCC2
- IC50 [1]: > 100 µM
- IC50 [2]: > 100 µM
- IC50 [3]: > 100 µM
- IC50 [4]: > 100 µM

SMILES: CC(C)C[C@@H](C=O)NC(=O)[C@H](CC(C)C)NC(=O)[C@H](CC(C)C)NC(=O)OCc1ccccc1 (Cbz-Leu-Leu-Leu-aldehyde)
- inhibition (Homo sapiens [5]): Active

SMILES: NC[C@@H]1[C@H]2CN3C(=O)c4cccn4[C@@H]4NC(N)=N[C@@]43[C@@H]2[C@]2(N=C(N)N[C@H]2O)[C@H]1Cl [listing 1 of 2 here]
- inhibition (Homo sapiens [6]): Active
- inhibition (HeLa [7]): Active
- inhibition (Homo sapiens [8]): Active
- inhibition (HeLa [9]): Active
- inhibition (Homo sapiens [10]): Active
- inhibition (HeLa [11]): Active
- inhibition (HeLa [12]): Active

SMILES: NC[C@@H]1[C@H]2CN3C(=O)c4cccn4[C@@H]4NC(N)=N[C@@]43[C@@H]2[C@]2(N=C(N)N[C@H]2O)[C@H]1Cl [listing 2 of 2 here]
- IC50 [1]: 1.6 µM
- IC50 [2]: 2.5 µM
- IC50 [3]: 2.3 µM

SMILES: O=C1N[C@H]2n3c(cc(Br)c3Br)C(=O)N3CCC[C@]23N1 (racemic) [DIBROMOPHAKELLSTATIN]
- IC50 [1]: 16.1 µM
- IC50 [2]: 11.9 µM
- IC50 [3]: 6.2 µM
- IC50 [4]: > 100 µM

SMILES: NC[C@@H]1[C@H]2CN3C(=O)c4cccn4[C@@H]4NC(N)=N[C@@]43[C@@H]2[C@]2(N=C(N)N[C@H]2O)[C@H]1Cl (racemic)
- IC50 [1]: 3 µM
- IC50 [2]: 5.5 µM
- IC50 [3]: 4 µM
- IC50 [4]: > 100 µM

SMILES: CC[C@H](C)[C@H](NC(=O)[C@H]([C@@H](C)CC)N(C)C(C)=O)C(=O)N[C@H](C(=O)N[C@@H](CC(C)C)C(=O)[C@@]1(C)CO1)[C@@H](C)O
- inhibition (Homo sapiens [13]): Active

SMILES: NC1=N[C@]23CCCN2C(=O)c2cc(Br)c(Br)n2[C@@H]3N1 (racemic) [DIBROMOPHAKELLIN]
- IC50 [1]: 27.1 µM
- IC50 [2]: 25.3 µM
- IC50 [3]: 18.7 µM
- IC50 [4]: > 100 µM
